Measured values as given in ChEMBL document CHEMBL4765333, “Novel NO-releasing scopoletin derivatives induce cell death via mitochondrial apoptosis pathway and cell cycle arrest” (Eur J Med Chem, 2020).
Active and inactive are the calls of the source. The calls are words filed in the database; no cut-off is given here.

Key:
MDA-MB-231 [1] = assay: Induction of apoptosis in human MDA-MB-231 cells assessed as early apoptotic cells at 3 uM after 24 hrs by Annexin V/propidium iodide based flow cytometric analysis (reference value: 0.94%); type: functional
Summary of the method: (§1)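 MDA-MB-231 cells (2×10^5/well) attached 24 h, then treated 24 h with 1, 1.5, 2 or 3 µM, DMSO as control. Cells harvested, PBS-washed, resuspended in binding buffer, stained with Annexin V and PI for 30 min at 37°C in the dark, and analysed by flow cytometry for quadrant percentages; three experiments.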

MDA-MB-231 [2] = assay: Induction of apoptosis in human MDA-MB-231 cells assessed as viable cells at 1.5 uM after 24 hrs by Annexin V/propidium iodide based flow cytometric analysis (reference value: 99%); type: functional; conditions: read-out: Activity; summary of the method: as §1
MDA-MB-231 [3] = assay: Induction of cell cycle arrest in human MDA-MB-231 cells assessed as accumulation at G0/G1 phase at 2 uM measured after 24 hrs by propidium iodide staining based flow cytometric method (reference value: 45.71%); type: functional
[4] = Prodrug release in human MDA-MB-231 cells assessed as increase in intracellular NO level at 25 uM measured after 2.5 hrs by total nitric oxide assay; type: ADME, cell-based; conditions: mda-mb-23, 2.5 h
Summary of the method: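 MDA-MB-231 (2×10^5 cells/well) cultured 24 h, then treated 2.5 h with compound at 25 µM or DMSO. Cells harvested, lysed in nitric oxide assay buffer 1 h on ice; lysate NO quantified with a total nitric oxide assay kit. Mean ± SD, n = 3.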

MDA-MB-231 [5] = assay: Induction of cell cycle arrest in human MDA-MB-231 cells assessed as accumulation at G0/G1 phase at 1.5 uM measured after 24 hrs by propidium iodide staining based flow cytometric method (reference value: 45.71%); type: functional
MDA-MB-231 [6] = assay: Induction of cell cycle arrest in human MDA-MB-231 cells assessed as accumulation at G2/M phase at 2 uM measured after 24 hrs by propidium iodide staining based flow cytometric method (reference value: 18.55%); type: functional
MDA-MB-231 [7] = assay: Antiproliferative activity against human MDA-MB-231 cells assessed as inhibition of cell proliferation rate at 4 uM pretreated with 40 uM NO scavenger, hemoglobin for 2 hrs followed by addition of compound and measured after 48 hrs by MTT assay; type: functional
Summary of the method: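 MDA-MB-231 cells pretreated 2 h with the NO scavenger hemoglobin (2.5, 5, 10, 20, 40 µM), then given compound at 4 µM for a further 48 h. Inhibition rate read by MTT assay; mean ± SD, n = 3.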

[8] = Prodrug release in human MDA-MB-231 cells assessed as increase in intracellular NO level at 1 to 10 uM measured after 2.5 hrs by DAF-FM DA reagent based scanning electron microscopy; type: ADME, cell-based; conditions: mda-mb-231, 2.5 h, in the assay text read “laser scanning confocal microscopy” for “scanning electron microscopy”, dose 1-10 µM
Summary of the method: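 After 24 h growth at 5×10^4 cells/well, MDA-MB-231 cells loaded with DAF-FM DA (5 µM) 30 min at 37°C, 5% CO2, PBS-washed, then incubated 2.5 h with compound at 1 or 10 µM (scopoletin at 10 µM). NO fluorescence imaged by laser scanning confocal microscopy.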

MDA-MB-231 [9] = assay: Inhibition of colony formation in human MDA-MB-231 cells assessed as fewer and smaller colonies at 0.5 to 1 uM incubated for 24 hrs followed by culturing in fresh medium for 10 days by crystal violet staining based assay; type: functional, cell-based; conditions: dose 0.5-1 µM
Summary of the method: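 MDA-MB-231 seeded at 1.5×10^3 cells/well, 24 h attachment, then 24 h exposure to compound (0.25, 0.5, 1 µM) or DMSO; fresh medium for a further 10 days. Fixed in 4% paraformaldehyde 0.5 h at 4°C, crystal violet stained, dye dissolved in DMSO and absorbance read at 590 nm; performed three times.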

MDA-MB-231 [10] = assay: Induction of apoptosis in human MDA-MB-231 cells assessed as late apoptotic cells at 1 uM after 24 hrs by Annexin V/propidium iodide based flow cytometric analysis (reference value: 0.038%); type: functional; summary of the method: as §1
MDA-MB-231 [11] = assay: Induction of apoptosis in human MDA-MB-231 cells assessed as up-regulation of Bax expression at 1.5 to 6 uM measured after 8 hrs by Western blot analysis; type: functional, cell-based; conditions: dose 1.5-6 µM
Summary of the method: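 MDA-MB-231 cells (8×10^5 per 60 mm dish) attached 24 h, then exposed 8 h to 1.5, 3 or 6 µM, DMSO as control. Lysates quantified by BCA; 30 µg protein run on 4–20% SDS-PAGE, transferred to PVDF, probed for Bcl-2, Bax, Bad, cleaved caspase-9, cleaved caspase-3 and PARP, with ECL detection. Densitometric relative levels; three experiments.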

[12] = Anticancer activity against human MDA-MB-231 cells assessed as inhibition of cell proliferation measured after 48 hrs by MTT assay; type: functional, cell-based; conditions: MDA-MB-23, 48 h
Summary of the method: (§2)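 Cells seeded at ~5,000/well, grown 24 h to partial monolayer, then exposed 48 h at 37°C, 5% CO2 to 0.5, 1, 2, 4, 10 and 20 µM (DMSO ≤0.1%). MTT final 0.5 mg/ml for 4 h, formazan dissolved in DMSO, A570. Survival expressed as % of untreated control; IC50 from dose-response curves; three independent experiments. MDA-MB-231, MCF-7, HepG2 in DMEM; A549 and LO-2 in RPMI-1640; 10% FBS.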

HepG2 = assay: Anticancer activity against human HepG2 cells assessed as inhibition of cell proliferation measured after 48 hrs by MTT assay; type: functional, cell-based; conditions: HepG2, 48 h; summary of the method: as §2
MDA-MB-231 [13] = assay: Induction of apoptosis in human MDA-MB-231 cells assessed as late apoptotic cells at 1.5 uM after 24 hrs by Annexin V/propidium iodide based flow cytometric analysis (reference value: 0.038%); type: functional; summary of the method: as §1
MDA-MB-231 [14] = assay: Induction of cell cycle arrest in human MDA-MB-231 cells assessed as accumulation at S phase at 1.5 uM measured after 24 hrs by propidium iodide staining based flow cytometric method (reference value: 36.25%); type: functional
MDA-MB-231 [15] = assay: Induction of mitochondrial membrane potential depolarization in human MDA-MB-231 cells assessed as proportion of cells with hyperpolarized MMP at 1 uM incubated for 18 hrs by JC-1 staining based flow cytometry (reference value: 98.4%); type: functional
MDA-MB-231 [16] = assay: Induction of apoptosis in human MDA-MB-231 cells assessed as viable cells at 2 uM after 24 hrs by Annexin V/propidium iodide based flow cytometric analysis (reference value: 99%); type: functional; conditions: read-out: Activity; summary of the method: as §1
MDA-MB-23 = assay: Induction of mitochondrial membrane potential depolarization in human MDA-MB-231 cells incubated for 18 hrs by JC-1 staining based flow cytometry; type: functional, cell-based; conditions: dose 1-2 µM
MDA-MB-231 [17] = assay: Induction of apoptosis in human MDA-MB-231 cells assessed as early apoptotic cells at 1 uM after 24 hrs by Annexin V/propidium iodide based flow cytometric analysis (reference value: 0.94%); type: functional; summary of the method: as §1
[18] = Induction of intracellular reactive oxygen species generation in human MDA-MB-231 cells assessed as proportion of FL1-H negative cells at 1.5 uM measured after 24 hrs by DCFH-DA staining based flow cytometry analysis (reference value: 52.2%); type: functional, MDA-MB-23

COc1cc2cc(N)c(=O)oc2cc1OCCCOc1no[n+]([O-])c1S(=O)(=O)c1ccccc1
Activity (MDA-MB-231 [1]): 13.6%
viability at 1.5 µM (MDA-MB-231 [2]): 75.7%
Activity (MDA-MB-231 [3]): 38.05%
Drug metabolism [4]: Metabolite_Detected
Activity (MDA-MB-231 [5]): 41.85%
Activity (MDA-MB-231 [6]): 40.29%
inhibition at 4 µM (MDA-MB-231 [7]): 39.5%
Drug metabolism [8]: Metabolite_Detected
inhibition (MDA-MB-231 [9]): Active
Activity (MDA-MB-231 [10]): 8.17%
Activity (MDA-MB-231 [11]): Active
IC50 [12]: 1230 nM
IC50 (HepG2): 2810 nM
Activity (MDA-MB-231 [13]): 13.2%
Activity (MDA-MB-231 [14]): 22.92%
Activity (MDA-MB-231 [15]): 93.2%
viability at 2 µM (MDA-MB-231 [16]): 71.1%
Activity (MDA-MB-23): Dose-dependent effect
Activity (MDA-MB-231 [17]): 3.75%
Activity [18]: 17.3%
